Data: ChEMBL document CHEMBL1765085, “Cytotoxic and apoptosis-inducing activities of triterpene acids from Poria cocos” (J Nat Prod, 2011)
Calls of active or inactive are those of the source. The calls are words filed in the database; no cut-off is given here.

What was measured:
HL-60 [1] = assay: Cytotoxicity in human HL60 cells assessed as cell viability after 48 hrs by MTT assay; type: functional, cell-based; conditions: HL-60, 48 h
Outline: (§1)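 Growth conditions: RPMI 1640 for HL60, CRL1579, NIH:OVCAR-3, SK-BR-3, DU145 and PANC-1; D-MEM for A549; MEM for WI-38; all with 10% FBS and antibiotics, 37 °C, 5% CO2. Seeded at 3 × 10^3 cells/well (OVCAR-3 1 × 10^4), then treated 48 h with 10^-4 to 10^-6 M. MTT for 3 h, formazan dissolved in 0.04 M HCl/2-propanol, A570/630. IC50 (50% growth inhibition) from triplicates.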

A549 [2] = assay: Cytotoxicity in human A549 cells assessed as cell viability after 48 hrs by MTT assay; type: functional, cell-based; conditions: A549, 48 h; outline: as §1
OVCAR-3 = assay: Cytotoxicity in human OVCAR3 cells assessed as cell viability after 48 hrs by MTT assay; type: functional, cell-based; conditions: OVCAR-3, 48 h; outline: as §1
PANC-1 = assay: Cytotoxicity in human PANC1 cells assessed as cell viability after 48 hrs by MTT assay; type: functional, cell-based; conditions: PANC-1, 48 h; outline: as §1
HL-60 [3] = assay: Cell cycle arrest in human HL60 cells assessed as accumulation at sub-G1 phase at 30 uM after 24 hrs by flow cytometry (reference value: 3.0%); type: functional
Outline: (§2)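 Cells seeded at 1 × 10^5 per sample for HL60 and 1.5 × 10^5 for A549, then exposed to 30 μM for 0, 24 or 48 h. After a PBS wash, DNA was stained with Nim-DAPI for 10 min at room temperature. Phase distribution was read by flow cytometry, with the sub-G1 (fragmented DNA) fraction taken as the apoptosis index. Values are means of three experiments.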

HL-60 [4] = assay: Cell cycle arrest in human HL60 cells assessed as accumulation at S phase at 30 uM after 24 hrs by flow cytometry (reference value: 42.6%); type: functional; outline: as §2
HL-60 [5] = assay: Induction of apoptosis in human HL60 cells assessed as accumulation at Go/G1 phase at 30 uM after 48 hrs by flow cytometry (reference value: 51.4%); type: functional; outline: as §2
A549 [6] = assay: Cell cycle arrest in human A549 cells assessed as accumulation at sub-G1 phase at 30 uM after 24 hrs by flow cytometry (reference value: 3.1%); type: functional; outline: as §2
A549 [7] = assay: Cell cycle arrest in human A549 cells assessed as accumulation at S phase at 30 uM after 24 hrs by flow cytometry (reference value: 27.7%); type: functional; outline: as §2
A549 [8] = assay: Cell cycle arrest in human A549 cells assessed as accumulation at G2/M phase at 30 uM after 48 hrs by flow cytometry (reference value: 4.9%); type: functional; outline: as §2
A549 [9] = assay: Induction of mitochondrial signal transduction pathway-mediated apoptosis in human A549 cells assessed as decrease in Bcl-2 level at 30 uM after 24 to 48 hrs by Western blot analysis; type: functional, cell-based
Outline: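 A549 cells (1.5 × 10^5) were pre-incubated 24 h, then given 30 μM for 24 or 48 h. Whole-cell lysates were run on 15% SDS-PAGE, transferred to PVDF and probed overnight at 4 °C for Bax, Bcl-2 and β-actin. The Bcl-2 band was quantified by densitometry relative to untreated cells, n = 3.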

HL-60 [10] = assay: Induction of mitochondrial signal transduction pathway-mediated apoptosis in human HL60 cells assessed as increase in cleaved caspase-3 level at 30 uM after 8 hrs by Western blot analysis; type: functional, cell-based
Outline: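 HL60 cells (1 × 10^6) were pre-incubated 24 h, then given 30 μM for 8 or 24 h. Whole-cell lysates were run on 15% SDS-PAGE, transferred to PVDF and probed overnight at 4 °C for procaspase and cleaved caspase-3, with β-actin as loading control.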

HL-60 [11] = assay: Induction of mitochondrial signal transduction pathway-mediated apoptosis in human HL60 cells assessed as increase in cleaved caspase-8 level at 30 uM after 8 hrs by Western blot analysis; type: functional, cell-based
Outline: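 HL60 cells (1 × 10^6) pre-incubated 24 h, then exposed to 30 μM final for 8 h. Whole-cell lysates in extraction buffer, resolved on 15% SDS-PAGE, blotted to PVDF, probed overnight at 4 °C with anti-caspase-8 or anti-caspase-9 primary antibodies, β-actin as loading reference. Procaspase loss and cleaved caspase bands read.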

HL-60 [12] = assay: Induction of apoptosis in human HL60 cells assessed as viable cells at 30 uM after 24 hrs by AnnexinV/propidium iodide staining (Rvb =85.6%); type: functional; conditions: HL-60, 24 h, read-out: Activity
A549 [13] = assay: Induction of apoptosis in human A549 cells assessed as necrotic cells at 30 uM after 48 hrs by AnnexinV/propidium iodide staining (Rvb =3.4%); type: functional
A549 [14] = assay: Induction of apoptosis in human A549 cells assessed as late apoptotic cells at 30 uM after 24 hrs by AnnexinV/propidium iodide staining (Rvb =1.1%); type: functional
A549 [15] = assay: Induction of apoptosis in human A549 cells assessed as late apoptotic cells at 30 uM after 48 hrs by AnnexinV/propidium iodide staining (Rvb =1.1%); type: functional
A549 [16] = assay: Induction of apoptosis in human A549 cells assessed as viable cells at 30 uM after 48 hrs by AnnexinV/propidium iodide staining (Rvb =91.2%); type: functional; conditions: A549, 48 h, read-out: Activity
A549 [17] = assay: Induction of apoptosis in human A549 cells assessed as early apoptotic cells at 30 uM after 24 hrs by AnnexinV/propidium iodide staining (Rvb =4.3%); type: functional
HL-60 [18] = assay: Induction of mitochondrial signal transduction pathway-mediated apoptosis in human HL60 cells assessed as increase in Bax level at 30 uM after 8 to 24 hrs by Western blot analysis; conditions: TDE = time-dependent effect
A549 [19] = assay: Induction of mitochondrial signal transduction pathway-mediated apoptosis in human A549 cells assessed as increase in cleaved caspase-3 level at 30 uM after 24 to 48 hrs by Western blot analysis
A549 [20] = assay: Induction of mitochondrial signal transduction pathway-mediated apoptosis in human A549 cells assessed as increase in cleaved caspase-8 level at 30 uM after 24 to 48 hrs by Western blot analysis

C=C(CC[C@@H](CO)[C@H]1[C@H](O)C[C@@]2(C)C3=CC[C@@H](C(=C)C)[C@](C)(CCCO)C3=CC[C@]12C)C(C)C [PORICOTRIOL A]
IC50 (HL-60 [1]): 1.9 µM
IC50 (A549 [2]): 4.2 µM
IC50 (OVCAR-3): 2.2 µM
IC50 (PANC-1): 26.3 µM
Activity (HL-60 [3]): 35.4%
Activity (HL-60 [4]): 28.9%
Activity (HL-60 [5]): 58.6%
Activity (A549 [6]): 7.5%
Activity (A549 [7]): 7.8%
Activity (A549 [8]): 3.6%
Activity (A549 [9]): Active
Activity (HL-60 [10]): Active
Activity (HL-60 [11]): Active
viability at 30 µM (HL-60 [12]): 34.8%
Activity (A549 [13]): 6.3%
Activity (A549 [14]): 2.9%
Activity (A549 [15]): 20.2%
viability at 30 µM (A549 [16]): 49.3%
Activity (A549 [17]): 3.5%
Activity (HL-60 [18]): tde
Activity (A549 [19]): inactive
Activity (A549 [20]): inactive
